Experiments:
[1] = ^177Lu/^64Cu human blood serum competition; type: in vitro ADME
In short: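 Test chelator was labelled with 177Lu or 64Cu in 10 mM NaOAc pH 5.0 for 10 min at ambient temperature. Thawed human serum (750 µL), 300 µL complex and 450 µL PBS were run in triplicate at 37 °C and 550 rpm. Sampling was at 1.5/24 h (177Lu) and 1/20 h (64Cu). Aliquots were PBS-diluted, counted and passed through PD-10 size exclusion, and the PBS eluate was counted as serum-bound. Result is % chelate-bound.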

[2] = ^67Ga/^111In mouse serum competition; type: in vitro ADME; settings: mouse blood serum
In short: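 Test chelator (0.3 mg/mL) was labelled with 67Ga (NaOAc 10 mM, pH 4) or 111In (pH 5) for 10 min at ambient temperature. Complex was added to thawed mouse serum plus PBS in triplicate and held at ambient temperature. Sampling was at 15 min, 1 h and 2 h (67Ga) and 1 and 24 h (111In). Aliquots were diluted to 2.5 mL PBS, counted and loaded on PD-10. The 3.5 mL PBS eluate, holding protein-bound activity, was counted against pre-load activity.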

[3] = ^64Cu biodistribution in healthy nude athymic mice; type: in vivo, mouse; settings: n = 4
In short: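 Healthy nude athymic mice received the HPLC-purified 64Cu complex by tail vein: ~30 µCi (~3 µg) in 200 µL of 2:1 saline:PBS, pH 7. Mice were killed by CO2 at 15 min, 1, 4 and 24 h (n = 4). Organs were rinsed, air-dried 5 min, weighed and gamma-counted. Counts were background- and decay-corrected, calibrated against 64Cu standards and expressed as %ID/g.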

[4] = 24 h, with both ^177Lu and ^111In; cited from earlier work

O=C(O)CN1CCN(CC(=O)O)CCN(CC(=O)O)CCN(CC(=O)O)CC1 [DOTA, 1,4,7,10-tetraazacyclododecane-1,4,7,10-tetraacetic acid]
long-term stability (% chelator-bound radiometal) ([1]; 20 h, 37 °C, 550 rpm, ^64Cu, n = 3): 74%

O=C(O)c1cccc(CN(CCN(Cc2cn(Cc3ccccc3)nn2)Cc2cccc(C(=O)O)n2)Cc2cn(Cc3ccccc3)nn2)n1 [H2azapa, N,N′-[1-Benzyl-1,2,3-triazole-4-yl]methyl-N,N′-[6-(carboxy)-pyridin-2-yl]-1,2-diaminoethane]
^111In transchelated by serum proteins ([2]; 24 h, ^111In complex): 35%
^64Cu transchelated to serum proteins ([1]; 20 h, 37 °C): 2%
^177Lu transchelated by serum proteins ([1]; 24 h, ^177Lu complex): 54%
organ uptake, heart ([3]; 4 h post i.v. injection): 3.8 % ID/g
organ uptake, heart ([3]; 24 h post i.v. injection): 3.4 % ID/g

O=C(O)CN(CCN(CC(=O)O)Cc1cccc(C(=O)O)n1)Cc1cccc(C(=O)O)n1 [H4octapa]
stable in serum [4]: > 85%
transchelated by serum proteins [4]: < 15%

O=C([O-])CN(CCN(CC(=O)[O-])CC(=O)[O-])CCN(CC(=O)[O-])CC(=O)[O-].[111In+3].[H+].[H+] [[^111In(DTPA)]^2−]
medium-term stability (% chelator-bound radiometal) ([2]; 1 h, 25 °C, n = 3): 87 (±2) %
long-term stability (% chelator-bound radiometal) ([2]; 24 h, 25 °C, ^111In, n = 3): 88 (±2) %

O=C([O-])CN1CCN(CC(=O)[O-])CCN(CC(=O)[O-])CCN(CC(=O)[O-])CC1.[177Lu+3].[H+] [[^177Lu(DOTA)]^−]
medium-term stability (% chelator-bound radiometal) ([1]; 1.5 h, 37 °C, 550 rpm, ^177Lu, n = 3): 87.7 (±0.7) %
long-term stability (% chelator-bound radiometal) ([1]; 24 h, 37 °C, 550 rpm, ^177Lu, n = 3): 87 (±2) %
